Source: PubChem (SRMLSC)
The sample as a whole holds a higher share of hits than the screen did.
BB579 growth dn = reduces growth of yeast BB579 in restrictive medium; inhibition, % at 10 µM; 140,000 compounds, 0.51% hits; S. cerevisiae BB579 growth, OD615, 48 h;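 active means inhibition above a set limit, 3 SD over the mean compound inhibition, cut at about 44% in these data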
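Assay system: S. cerevisiae DeaD strain BB579 yeast. Medium: CSMM-D restrictive synthetic medium containing dextrose (glucose). Times: 4 h cell preincubation, 48 h compound exposure, 30 °C humidified. Signal: OD615 turbidity measurement. Benchmarks: positive control amphotericin B 10 µg/mL.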
Yeast lifespan up = extends the lifespan of yeast | S. cerevisiae growth with nicotinamide, OD615; deaD strain in restrictive glucose medium | inhibition of the nicotinamide effect, % at 10 µM | 130,000 compounds, 0.68% hits;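 active means inhibition above a set limit, placed 3 SD over the median of all compounds, cut at about 26% in these data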;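 further: 0% = nicotinamide-treated wells and 100% = cells grown without nicotinamide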
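Assay system: DeaD-strain S. cerevisiae. Medium: CSMM-D glucose medium, restrictive. Reagent: nicotinamide, 1.5 mM, co-present with compound. Compound: 10 µM single point, 0.25% DMSO. Schedule: culture preincubation 4 h, compound exposure 48 h, both 30 °C. Detection: absorbance at 615 nm.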
PostGolgi ctrl = inhibits growth of the yeast control strain. efflux-deficient yeast background strain, growth absorbance A615, 16 h. inhibition, % at 10 µM. 98,000 compounds, 5% hits. AID 738
PostGolgi yeast = growth inhibition of a yeast mutant, post-Golgi transport screen; 98,000 compounds, 0.9% hits; AID 739; inhibition, % at 10 µM; post-Golgi transport phenotypic cell assay;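 further: yeast cells grown in 1536-well plates; yeast grown about 18 h at 30C before absorbance read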
Active calls of the source: *; nt = no result shown. Unless noted, no stated cut-off is given here; in the data, active means inhibition above about 30%; inactive means the rest.

SMILES | BB579 growth dn | Yeast lifespan up | PostGolgi ctrl | PostGolgi yeast
CCCC(=O)NC(C)c1nc2ccccc2[nH]1 (configuration not stated) | -37 | -4 | 11 | -3
Cc1onc(-c2c(Cl)cccc2Cl)c1C(=O)NCc1cccs1 | -12 | 7 | nt | nt
Cc1ccc2nc(NC(=O)CCn3c(=O)sc4ccccc43)sc2c1 | -41 | -11 | 70* | 5
CC(=O)Nc1ccc(C(=O)CSc2ncn(-c3ccccc3)n2)cc1 | -30 | -5 | 35* | 2
CN(C)S(=O)(=O)NCc1ccc2c(c1)OCO2 | -52 | -7 | 23 | 1
Cc1c(N=Cc2cc(Br)cc(Br)c2O)cccc1C(=O)O | 98* | -13 | nt | nt
CC(C)c1nnc(NC(=O)C2CCN(c3nc4ccccc4s3)CC2)s1 | -54 | -3 | 34* | 5
N#Cc1ccc(NC(=O)Nc2ccc(Cl)cc2)cc1 | -35 | -16 | 74* | 16
Cc1cc(C)[n+](-c2ccc(F)cc2)c2[nH]c(=O)[nH]c(=O)c12 | -7 | 4 | nt | nt
CCOc1ncccc1C(=O)OCc1ccc(C#N)cc1 | 6 | -5 | nt | nt
COc1ccccc1N1CCN(C(=O)CN(Cc2ccccc2)S(C)(=O)=O)CC1 | -18 | -16 | 11 | 35*
CCOc1cc(S(=O)(=O)NC2CCCCCC2)ccc1F | 1 | -1 | 40* | 12
CCSCc1nnc(SCC(=O)c2ccc(OC)cc2)n1C | -14 | 0 | -2 | -6
O=C(NC1CCCC1)C(c1ccsc1)N(C(=O)Cc1cccs1)c1ccc(F)cc1 (configuration not stated) | -23 | -7 | 3 | 35*
Cn1cccc1/C=N/n1c(-c2ccccc2)n[nH]c1=S | -2 | -6 | 8 | 3
Cc1ccc(S(=O)(=O)NC(=O)c2cccn2C)cc1 | -20 | 2 | 4 | -1
O=C(Nc1ccccc1N1CCCCC1)c1cccs1 | -41 | -10 | 51* | 2
COc1cc(SC#N)ccc1N=Cc1c(C)[nH]n(-c2ccc(C)c(C)c2)c1=O | -17 | -6 | nt | nt
Cc1nnc(SCc2ccc3c(c2)OCO3)s1 | -7 | -15 | 3 | -4
CN(Cc1ccccc1)C1CC(=O)N(c2ccc(C(=O)O)cc2)C1=O (configuration not stated) | -31 | -4 | 42* | -2
CC(=O)c1c(C)nc2ccccn12 | -30 | -1 | 8 | 11
CC1=C(C(=O)OCCOC(C)C)C(c2cc3c(cc2Br)OCO3)CC(=O)N1 (configuration not stated) | -32 | -19 | 32* | 16
O=C(CN(Cc1ccco1)C(=O)c1ccc(Cl)cc1)Nc1ccc(Cl)c(Cl)c1 | -34 | 4 | nt | nt
Cc1cc(C)n(-c2nc(Nc3ccccc3C)nc(-n3nc(C)cc3C)n2)n1 | -61 | 2 | 53* | 8
Cc1ccc2[nH]c(=O)c(-c3nc4cc(C)ccn4c3NCc3ccco3)cc2c1 | -47 | -9 | 12 | -5
SMILES | BB579 growth dn | Yeast lifespan up | PostGolgi ctrl | PostGolgi yeast
CCOc1ccccc1C(=O)OCC(=O)Nc1ccc(OC(F)F)cc1 | -68 | -9 | 11 | -8
COc1ccc(OC)c(CCNC(=O)CS(=O)(=O)Cc2nc(-c3ccccc3C)oc2C)c1 | -30 | 9 | 37* | 6
COc1ccc(C2(CNC(=O)Cc3ccc(OC)c(OC)c3)CCOCC2)cc1 | -39 | -9 | 4 | 4
CCc1cc2c(=O)c(-c3nc4ccccc4n3C)c(C)oc2c(CN2CCN(CCO)CC2)c1O | 15 | -15 | -1 | 52*
O=C(Nc1nc(-c2ccccc2)cs1)NC1CCCCC1 | -13 | -1 | 50* | -2
Cc1ccc(C(=O)NNC(=S)NC(=O)c2ccc(Cl)cc2Cl)cc1 | -18 | 31* | 23 | 8
O=C(COC(=O)C12CC3CC(CC(C3)C1)C2)Nc1ccccc1F | -60 | 9 | nt | nt
Cc1ccccc1NS(=O)(=O)c1ccc(NC(=O)CSCc2ccc(Br)cc2)cc1 | -4 | -7 | 91* | 96*
O=C1CC(SC(=Nc2ccccc2)Nc2ccccc2)C(=O)N1c1cccc(Cl)c1 (configuration not stated) | -25 | -17 | 33* | 5
CC(C)CNC(=O)CN(C1CCCCC1)S(C)(=O)=O | 44* | -1 | -6 | -5
O=C1c2ccccc2C(Nc2ccc3c(c2)OCCO3)N1c1ccccn1 (configuration not stated) | -15 | 36* | 12 | -1
